Experimental data as given in paper PMC3703919 (Clinical cancer research : an official journal of the …, 2009).

Columns and labels:
[1] = system: patients with advanced solid tumors; experiment: Phase I dose escalation: toxicity assessment; assay type: in vivo, human
In short: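 Cohorts of three started at 100 μg/kg s.c. daily ×5 per 21-d cycle, with planned levels of 100–1,000 μg/kg. One DLT expanded a cohort to six. DLT was grade ≥3 toxicity at least possibly treatment-related, and MTD allowed ≤1/6 with DLT. Exam and labs ran weekly in cycle 1, then on day 1 of later cycles, graded by CTCAE v3.0.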

[2] = Pharmacokinetics: plasma Ang-; assay type: in vivo, human
[3] = 18 patients, 100-700 μg/kg s.c. daily x5 every 21 d, CTCAE v3.0, count

CC[C@H](C)[C@H](NC(=O)[C@H](Cc1ccc(O)cc1)NC(=O)[C@@H](NC(=O)[C@H](CCCNC(=N)N)NC(=O)[C@@H](N)CC(=O)O)C(C)C)C(=O)N[C@@H](Cc1c[nH]cn1)C(=O)N1CCC[C@H]1C(=O)O [Ang-(1-7), Angiotensin-(1-7)]
SAE possibly related to Ang-(1-7) ([1]; 400 μg/kg, one patient with metastatic pancreatic cancer, first cycle): grade 3 deep vein thrombosis | dose-limiting toxicities encountered ([1]; 700 μg/kg dose): stroke (grade 4) and reversible cranial neuropathy (grade 3) | Cerebrovascular ischemia, grade 2, adverse events at least possibly related to treatment [1, 3]: 0 | Cerebrovascular ischemia, grade 3, adverse events at least possibly related to treatment [1, 3]: 0 | Cerebrovascular ischemia, grade 4, adverse events at least possibly related to treatment [1, 3]: 1 | Cerebrovascular ischemia, total, adverse events at least possibly related to treatment [1, 3]: 1 | Fatigue, grade 2, adverse events at least possibly related to treatment [1, 3]: 2 | Fatigue, grade 3, adverse events at least possibly related to treatment [1, 3]: 0 | Fatigue, grade 4, adverse events at least possibly related to treatment [1, 3]: 0 | Fatigue, total, adverse events at least possibly related to treatment [1, 3]: 2 | Gingival regression, grade 2, adverse events at least possibly related to treatment [1, 3]: 1 | Gingival regression, grade 3, adverse events at least possibly related to treatment [1, 3]: 0 | Gingival regression, grade 4, adverse events at least possibly related to treatment [1, 3]: 0 | Gingival regression, total, adverse events at least possibly related to treatment [1, 3]: 1 | Hypocalcemia, grade 2, adverse events at least possibly related to treatment [1, 3]: 1 | Hypocalcemia, grade 3, adverse events at least possibly related to treatment [1, 3]: 0 | Hypocalcemia, grade 4, adverse events at least possibly related to treatment [1, 3]: 0 | Hypocalcemia, total, adverse events at least possibly related to treatment [1, 3]: 1 | Muscle weakness, grade 2, adverse events at least possibly related to treatment [1, 3]: 1 | Muscle weakness, grade 3, adverse events at least possibly related to treatment [1, 3]: 0 | Muscle weakness, grade 4, adverse events at least possibly related to treatment [1, 3]: 0 | Muscle weakness, total, adverse events at least possibly related to treatment [1, 3]: 1 | Musculoskeletal pain, grade 2, adverse events at least possibly related to treatment [1, 3]: 2 | Musculoskeletal pain, grade 3, adverse events at least possibly related to treatment [1, 3]: 0 | Musculoskeletal pain, grade 4, adverse events at least possibly related to treatment [1, 3]: 0 | Musculoskeletal pain, total, adverse events at least possibly related to treatment [1, 3]: 2 | Neuropathy, cranial, grade 2, adverse events at least possibly related to treatment [1, 3]: 0 | Neuropathy, cranial, grade 3, adverse events at least possibly related to treatment [1, 3]: 1 | Neuropathy, cranial, grade 4, adverse events at least possibly related to treatment [1, 3]: 0 | Neuropathy, cranial, total, adverse events at least possibly related to treatment [1, 3]: 1 | Orthostasis, grade 2, adverse events at least possibly related to treatment [1, 3]: 1 | Orthostasis, grade 3, adverse events at least possibly related to treatment [1, 3]: 0 | Orthostasis, grade 4, adverse events at least possibly related to treatment [1, 3]: 0 | Orthostasis, total, adverse events at least possibly related to treatment [1, 3]: 1 | Thrombosis/thrombus/embolism, grade 2, adverse events at least possibly related to treatment [1, 3]: 0 | Thrombosis/thrombus/embolism, grade 3, adverse events at least possibly related to treatment [1, 3]: 1 | Thrombosis/thrombus/embolism, grade 4, adverse events at least possibly related to treatment [1, 3]: 0 | Thrombosis/thrombus/embolism, total, adverse events at least possibly related to treatment [1, 3]: 1 | hematologic toxicity ([1]; all dose levels 100-700 μg/kg, 18 patients): No hematologic toxicity was observed | bleeding complications or episodes of hypertension ([1]; all dose levels, 18 patients): No bleeding complications or episodes of hypertension were observed | patients with mild muscle cramps ([1]; all dose levels, 18 patients): three | treatment-related deaths ([1]; all dose levels, 18 patients): no treatment-related deaths | recommended phase II dose ([1]; s.c. once daily for 5 consecutive days on a 3-week cycle): 0.4 mg/kg | Tmax ([2]; human, sc): 1 h | dose-dependent increases in drug exposure ([2]; s.c. 100-700 μg/kg, RIA): observed only at the highest dose level
